Experimental data from different studies.
Protocols differ between the studies behind these lines.
Target: Serine/threonine-protein kinase Nek3 (NEK3, Homo sapiens, UniProt P51956)
Residues used in one study (P51956 1-506): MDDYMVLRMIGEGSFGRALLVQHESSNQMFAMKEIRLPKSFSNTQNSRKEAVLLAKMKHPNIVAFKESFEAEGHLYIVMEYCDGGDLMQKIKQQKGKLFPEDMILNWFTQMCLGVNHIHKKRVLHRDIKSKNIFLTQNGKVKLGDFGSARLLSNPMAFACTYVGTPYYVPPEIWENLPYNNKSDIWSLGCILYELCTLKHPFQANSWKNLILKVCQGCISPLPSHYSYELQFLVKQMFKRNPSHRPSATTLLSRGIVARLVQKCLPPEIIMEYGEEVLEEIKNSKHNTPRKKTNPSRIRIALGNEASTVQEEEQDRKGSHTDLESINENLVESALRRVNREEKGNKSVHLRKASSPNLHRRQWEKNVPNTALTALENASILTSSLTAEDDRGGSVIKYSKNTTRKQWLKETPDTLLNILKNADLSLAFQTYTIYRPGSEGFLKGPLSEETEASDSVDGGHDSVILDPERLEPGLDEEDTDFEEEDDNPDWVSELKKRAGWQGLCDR

SMILES	assay	setting	endpoint	value
Cc1ccc(C(=O)Nc2ccc(CN3CCN(C)CC3)c(C(F)(F)F)c2)cc1C#Cc1cnc2cccnn12	enzyme activity, inhibitor	23.5 nM	remaining activity	86%
Cc1ccc(NC(=O)c2ccc(C)c(C(F)(F)F)c2)cc1C#Cc1nn(C2CCC(O)CC2)c2ncnc(N)c12 (stereo not shown)	cell-free assay	10 µM	remaining signal	102%
CCN(CC)c1ccc(C2=NNC(=O)CC2C)cc1[N+](=O)[O-] (stereo not shown)	enzyme activity, inhibitor	10 µM	remaining activity	90%
CNCc1ccccc1-c1csc([C@@H](C)Nc2nc(C)nc3cc(OC)c(OC)cc23)c1	cell-free assay, competition with immobilised ligand	1 µM	remaining binding	100%
CCCCNc1ncc2c(-c3ccc(F)cc3)nn(C[C@H]3CC[C@H](N)CC3)c2n1	target engagement in cells, inhibitor, chemoproteomics	20 mM	inhibition	10.1%
Cn1nc(C(=O)NCc2ccc(C(=O)O)cc2)cc1-c1ccc2[nH]ccc2c1	cell-free assay, competition with immobilised ligand	0.1 µM	remaining binding	100%
Nc1ncnc2occ(-c3ccc(NC(=O)Nc4cc(C(F)(F)F)ccc4F)cc3)c12	cell-free assay, inhibitor	20 µM	remaining signal	63%
Cc1cnc(NC2CCOCC2)nc1-n1cnc(C(=O)NC(CN)c2cc(F)cc(Cl)c2)c1 (stereo not shown)	enzyme activity, inhibitor, radiometric	1 µM	remaining activity	65%
CCCS(=O)(=O)Nc1ccc(F)c(C(=O)c2c[nH]c3ncc(-c4ccc(Cl)cc4)cc23)c1F	enzyme activity, inhibitor	1 µM	inhibition	< 10%
Cc1cc(NC(=O)c2cccc3cc(-c4cccc5[nH]nc(N)c45)ccc23)ccc1F	enzyme activity, inhibitor	0.1 µM	activity vs control	83%
Cn1cnc(Br)c1C1=CN(c2ncnc3[nH]cnc23)CCS1	enzyme activity, inhibitor, radiometric	50 nM	inhibition	14.7%
CNC(=O)c1cc(Oc2ccc(NC(=O)Nc3ccc(Cl)c(C(F)(F)F)c3)cc2)ccn1	cell-free assay	0.5 µM	remaining signal	97.2%
Nc1c(C(=O)NCc2ccc(C(=O)NCCCC3CCCCC3)cc2)cnn1-c1ccccc1	cell-free assay, competition with immobilised ligand	0.1 µM	remaining binding	100%
Cc1sc(C(=O)NC2COC2)cc1-n1cc(NC(=O)Nc2c(F)cccc2Cl)cn1	enzyme activity, inhibitor	10 µM	remaining activity	87.5%
C[C@H](NC(=O)c1cnc2n1[C@](C)(Cc1ccc(C#N)cc1)C(=O)N2c1cc(Cl)c(F)c(Cl)c1)C(=O)NC1(c2ccccn2)CC1	cell-free assay, competition with immobilised ligand	1 µM	remaining binding	100%
CCN(CC)CCNC(=O)c1c(C)[nH]c(/C=C2\C(=O)Nc3ccc(F)cc32)c1C	cell-free assay	0.5 µM	remaining signal	91.6%
Nc1cnc(N2CCc3cc(S(=O)(=O)Nc4c(F)cc(Cl)cc4F)cc(N4CCCC4=O)c32)nc1	cell-free assay, competition with immobilised ligand	1 µM	remaining binding	100%
CC(C)(C)c1nc(-c2cccc(NS(=O)(=O)c3c(F)cccc3F)c2F)c(-c2ccnc(N)n2)s1	enzyme activity, inhibitor, radiometric	1 µM	remaining activity	85%
N#CCCc1ccc2c(c1)-c1[nH]c3ccc([N+](=O)[O-])cc3c1CC(=O)N2	cell-free assay	0.5 µM	remaining signal	104%
